The format of data set [1] is in vivo, Sprague Dawley rats. The note with it: for AUC: 0 to 48 h; for AUC / Cmax / half-life / Tmax / T1/2: plasma after intragastric ginsenoside Rb1 100 mg/kg, mean ± SE; for AUC increase compared with the control group: after intragastric ginsenoside Rb1 100 mg/kg. The method in brief:
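Male SD rats (200 ± 20 g, n = 8/group) were gavaged daily for two weeks with prebiotic fibre at 1.0 g/d/rat, or sterile water (10 ml/kg). After an overnight fast, test compound was given intragastrically at 100 mg/kg. Ophthalmic plexus blood was drawn at 0.25–48 h. Plasma was acetone-precipitated with a saikosaponin A internal standard and run on positive-mode UPLC-ESI-QqQ-MS/MS. AUC0–48h came from non-compartmental analysis, mean ± SE, ANOVA/Bonferroni.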

The conditions of data set [2]: cited from earlier work.
Another data set relates to intestinal microflora. The note with it: after colimycin 20 mg/kg/day; decreased from 22.1 ± 1.2%; cited from earlier work.
[3] abbreviates: FOS group (1.0 g/d/rat, two weeks).
[4] abbreviates: Fibersol-2 group (1.0 g/d/rat, two weeks).
Where [5] appears, read: GOS group (1.0 g/d/rat, two weeks).
The mark [6] stands for this setting: Sprague-Dawley, rat, plasma, po, 100 mg/kg, Cmax, FOS group (1.0 g/d/rat, two weeks).
The mark [7] stands for this setting: Sprague-Dawley, rat, plasma, po, 100 mg/kg, Cmax, Fibersol-2 group (1.0 g/d/rat, two weeks).
[8] abbreviates: Sprague-Dawley, rat, plasma, po, 100 mg/kg, Cmax, GOS group (1.0 g/d/rat, two weeks).
The mark [9] stands for this setting: Sprague-Dawley, rat, plasma, po, 100 mg/kg, T1/2, FOS group (1.0 g/d/rat, two weeks).
Setting [10] is: Sprague-Dawley, rat, plasma, po, 100 mg/kg, T1/2, Fibersol-2 group (1.0 g/d/rat, two weeks).
[11] abbreviates: Sprague-Dawley, rat, plasma, po, 100 mg/kg, T1/2, GOS group (1.0 g/d/rat, two weeks).
[12] abbreviates: Sprague-Dawley, rat, plasma, po, 100 mg/kg, Tmax, FOS group (1.0 g/d/rat, two weeks).
Setting [13] is: Sprague-Dawley, rat, plasma, po, 100 mg/kg, Tmax, Fibersol-2 group (1.0 g/d/rat, two weeks).
Setting [14] is: Sprague-Dawley, rat, plasma, po, 100 mg/kg, Tmax, GOS group (1.0 g/d/rat, two weeks).

Like-named read-outs stand apart in the source and are kept apart here. Marks after values point to notes of the source that are not given here.

The source of these data is PMC8020290 (Journal of Ginseng Research, 2020).

By Cmax is commonly meant the maximum level reached in the sampled fluid or tissue. Broadly, the half-life is the time in which the quantity being followed falls by half. A low value points to rapid decline. A word on the Tmax: it is the time at which the peak concentration occurs. `CC(C)=CCC[C@](C)(O[C@@H]1O[C@H](CO[C@@H]2O[C@H](CO)[C@@H](O)[C@H](O)[C@H]2O)[C@@H](O)[C@H](O)[C@H]1O)[C@H]1CC[C@]2(C)[C@@H]1[C@H](O)C[C@@H]1[C@@]3(C)CC[C@H](O[C@@H]4O[C@H](CO)[C@@H](O)[C@H](O)[C@H]4O[C@@H]4O[C@H](CO)[C@@H](O)[C@H](O)[C@H]4O)C(C)(C)[C@@H]3CC[C@]12C` [Rb1, ginsenoside Rb1]: the figures for the AUC in data set [1] (setting [3]), in data set [1] (setting [4]) and in data set [1] (setting [5]) were 34494.77 ± 8770.73^bc ng/ml∗h, 42110.46 ± 6452.33^c ng/ml∗h and 30813.79 ± 3334.99^b ng/ml∗h, respectively. Further, the “AUC increase compared with the control group” value (“AUC increase” below) in data set [1] (FOS intervention) turned out to be 2.52 times; in data set [1] (GOS intervention), 2.25 times; in data set [1] (fibersol-2 intervention), 3.07 times. The Cmax came out at 1530 ± 343 ng/mL in data set [1] (setting [6]), 3880 ± 2370 ng/mL in data set [1] (setting [7]) and 1210 ± 126 ng/mL in data set [1] (setting [8]). In addition, the values for the half-life in data set [1] (setting [9]), in data set [1] (setting [10]) and in data set [1] (setting [11]) were 19.4 ± 4.44 h, 24.2 ± 4.81 h and 19.7 ± 2.06 h, respectively. For the same compound, the Tmax in data set [1] (setting [12]) came out at 6.3 ± 2.82 h; in data set [1] (setting [13]), 1 ± 1.12 h; in data set [1] (setting [14]), 3.2 ± 3.55 h. The oral bioavailability in data set [2] is 0.28–1.18%.
Take `CC(C)=CCC[C@](C)(O[C@@H]1O[C@H](CO)[C@@H](O)[C@H](O)[C@H]1O)[C@H]1CC[C@]2(C)[C@@H]1[C@H](O)C[C@@H]1[C@@]3(C)CC[C@H](O)C(C)(C)[C@@H]3CC[C@]12C` [CK, 20-O-β-D-glucopyranosyl-20(S)-protopanaxadiol]: in data set [1] (setting [3]), the AUC is 1056.88 ± 173.22^ab ng/ml∗h, the Cmax is recorded as 42.94 ± 12.08^a ng/ml, the T1/2 was 92.12 ± 158.19^a h and the Tmax is 24.80 ± 15.60^b h. Besides, in data set [1] (setting [4]), the AUC is reported as 1251.99 ± 740.67^b ng/ml∗h, the Cmax is given as 53.38 ± 25.17^a ng/ml, the T1/2 is reported as 50.86 ± 65.79^a h and the Tmax is given as 29.00 ± 19.72^b h. Moreover, in data set [1] (setting [5]), the AUC is 1434.71 ± 415.30^b ng/ml∗h, the Cmax is on record as 57.46 ± 7.17^a ng/ml, the T1/2 was 77.35 ± 129.14^a h and the Tmax is 15.30 ± 11.98^ab h. Further, the “AUC increase” value in data set [1] (GOS intervention) is given as 2.42 times. The “AUC increase” value in data set [1] (fibersol-2 intervention) is recorded as 2.11 times. The oral bioavailability in data set [2] is on record as 1.8–35.0%.
As for `CC(C)=CCC[C@](C)(O[C@@H]1O[C@H](CO)[C@@H](O)[C@H](O)[C@H]1O)[C@H]1CC[C@]2(C)[C@@H]1[C@H](O)C[C@@H]1[C@@]3(C)CC[C@H](O[C@@H]4O[C@H](CO)[C@@H](O)[C@H](O)[C@H]4O[C@@H]4O[C@H](CO)[C@@H](O)[C@H](O)[C@H]4O)C(C)(C)[C@@H]3CC[C@]12C` [Rd, ginsenoside Rd], the AUC in data set [1] (setting [3]) is on record as 1616.98 ± 321.59^b ng/ml∗h; in data set [1] (setting [4]) it was 1754.98 ± 335.76^b ng/ml∗h; in data set [1] (setting [5]), 1479.93 ± 381.35^b ng/ml∗h. For the same compound, the “AUC increase” value in data set [1] (FOS intervention) was determined as 1.91 times; in data set [1] (GOS intervention), 1.74 times; in data set [1] (fibersol-2 intervention), 2.06 times. The Cmax in data set [1] (setting [6]) is 110 ± 25.1 ng/mL; in data set [1] (setting [7]) it was 145 ± 67.2 ng/mL; in data set [1] (setting [8]), 156 ± 39 ng/mL. In addition, the results for the half-life in data set [1] (setting [9]), in data set [1] (setting [10]) and in data set [1] (setting [11]) were 15.2 ± 5.17 h, 10.3 ± 3.79 h and 18.6 ± 18 h, respectively. Further, the Tmax amounted to 7.6 ± 0.89 h in data set [1] (setting [12]), 7.6 ± 1.67 h in data set [1] (setting [13]) and 6.4 ± 0.89 h in data set [1] (setting [14]).
As for `CC(C)=CCC[C@](C)(O[C@@H]1O[C@H](CO)[C@@H](O)[C@H](O)[C@H]1O)[C@H]1CC[C@]2(C)[C@@H]1[C@H](O)C[C@@H]1[C@@]3(C)CC[C@H](O[C@@H]4O[C@H](CO)[C@@H](O)[C@H](O)[C@H]4O)C(C)(C)[C@@H]3CC[C@]12C` [F2, ginsenoside F2], the AUC in data set [1] (setting [3]) is 200.38 ± 41.50^b ng/ml∗h; in data set [1] (setting [4]), 153.78 ± 36.00^ab ng/ml∗h; in data set [1] (setting [5]), 121.97 ± 29.35^a ng/ml∗h. Further, in data set [1] (FOS intervention), the “AUC increase” value was found to be 1.94 times. Besides, the Cmax amounted to 15.2 ± 2.49 ng/mL in data set [1] (setting [6]), 35.3 ± 18.3 ng/mL in data set [1] (setting [7]) and 11.4 ± 3.44 ng/mL in data set [1] (setting [8]). The half-life in data set [1] (setting [9]) is 23.2 ± 37.8 h; in data set [1] (setting [10]), 2.67 ± 0.95 h; in data set [1] (setting [11]) it was 4.52 ± 3.73 h. Besides, the figures for the time of peak concentration (Tmax) in data set [1] (setting [12]), in data set [1] (setting [13]) and in data set [1] (setting [14]) were 8 ± 1.41 h, 6.8 ± 1.09 h and 7.6 ± 1.67 h, respectively.
For the compound colimycin, the “ginsenoside Rb1-hydrolysing activity by intestinal microflora” value with intestinal microflora is recorded as 4.7 ± 2.7%.
